Assay results collected from several papers.
Each line is one published result; the experiments were not run side by side.
CES2: Cocaine esterase (CES2, Homo sapiens, UniProt O00748)
MPO: Myeloperoxidase (MPO, Homo sapiens, UniProt P05164)
CHRM5: Muscarinic acetylcholine receptor M5 (CHRM5, Homo sapiens, UniProt P08912)
UDP-N-acetylglucosamine--dolichyl-phosphate N-acetylglucosaminephosphotransferase: UDP-N-acetylglucosamine--dolichyl-phosphate N-acetylglucosaminephosphotransferase (Homo sapiens, UniProt Q9H3H5)

`Cn1cc(C2=C(c3cn(CCCSC(=N)N)c4ccccc34)C(=O)NC2=O)c2ccccc21` has an IC50 of 0.118 µM (Serine/threonine-protein kinase 10 (STK10, Homo sapiens, UniProt O94804); enzyme activity, inhibitor).
`Cc1nn(-c2nc3ccccc3[nH]2)c(O)c1C(c1ccccn1)c1c(C)nn(-c2nc3ccccc3[nH]2)c1O` gave an IC50 of greater than 40 µM (Cyclic GMP-AMP synthase (CGAS, Homo sapiens, UniProt Q8N884); enzyme activity, inhibitor).
For `O=C(c1ccc(F)c(F)c1Nc1ccc(I)cc1F)N1CC(O)([C@@H]2CCCCN2)C1`, the IC50 was greater than 100 µM (CES2; enzyme activity, inhibitor, fluorescence; with preincubation).
For `NCC(=O)O`, the IC50 was 990 µM (ltaA (Aeromonas jandaei, UniProt O07051); enzyme activity, inhibitor).
With `NC/C(=C\F)COc1cccc(Cn2c(=S)[nH]c(=O)c3[nH]cnc32)c1` the IC50 was 0.017 µM (MPO; enzyme activity, inhibitor, fluorescence).
For `O=C(CCNC(=O)CNC(=O)CC(c1ccccc1)(c1ccccc1)c1ccccc1)NC[C@@H]1CCCN(Cc2cccnc2F)C1`, the IC50 was greater than 30 µM (CHRM5; ligand displacement, radioligand; cell membranes).
For `COc1cc2c(cc1OC)C(=O)/C(=C/c1cc3ccccc3c3ccccc13)C2`, the IC50 was 2.98 µM (CES2; enzyme activity, inhibitor, fluorescence; with preincubation).
The IC50 of `CO[C@H]1[C@H](O[C@H]([C@H]2O[C@@H](n3ccc(=O)[nH]c3=O)[C@H](O)[C@@H]2O)[C@H](NCCCNC(=O)[C@@H](NC(=O)[C@@H](NC(=O)N[C@H](C(=O)O)C(C)C)[C@@H]2CCN=C(N)N2)[C@@H](O)C(C)C)C(=O)O)O[C@H](CN)[C@H]1O` is reported as greater than 50 µM (UDP-N-acetylglucosamine--dolichyl-phosphate N-acetylglucosaminephosphotransferase; enzyme activity, inhibitor).
The IC50 of `COc1cc2c(cc1OC)C(=O)/C(=C/c1ccc(C)cc1F)C2` is reported as greater than 100 µM (CES2; enzyme activity, inhibitor, fluorescence; with preincubation).
The IC50 of `O=C(CCNC(=O)CNC(=O)CC(c1ccccc1)(c1ccccc1)c1ccccc1)NCC1CCN(Cc2ccc(F)cc2)CC1` is reported as 35.2 µM (CHRM5; ligand displacement, radioligand; cell membranes).
For `CC(C)OCCn1c(=S)[nH]c(=O)c2[nH]ccc21`, the IC50 was 0.038 µM (MPO; enzyme activity, inhibitor, fluorescence).
With `CC[N+](CC)(CC)Cc1ccccc1.CC[N+](CC)(CC)Cc1ccccc1.[Br][Co-2]([Br])([Br])[Br]` the IC50 was 8.53 µM (MPO; enzyme activity, inhibitor, absorbance).
For `CO[C@H]1[C@H](O[C@H]([C@H]2O[C@@H](n3ccc(=O)[nH]c3=O)[C@H](O)[C@@H]2O)[C@H](NCCCNC(=O)[C@@H](NC(=O)[C@@H](NC(=O)N[C@H](C(=O)O)C(C)C)[C@@H]2CCN=C(N)N2)[C@@H](OC(=O)CCCCCCCCCCCCN(O)C(=N)N)C(C)C)C(=O)O)O[C@H](CN)[C@H]1O`, the IC50 was 0.18 µM (UDP-N-acetylglucosamine--dolichyl-phosphate N-acetylglucosaminephosphotransferase; enzyme activity, inhibitor).
`CCc1cc2c(cc1N1CCC(N3CCOCC3)CC1)C(C)(C)c1[nH]c3cc(C#N)ccc3c1C2=O` has an IC50 of greater than 100 µM (CES2; enzyme activity, inhibitor, fluorescence; with preincubation).
The IC50 of `O=C(O[C@@H]1[C@@H](O)[C@H](Oc2cc(O)c3c(c2)O[C@H](c2ccccc2)CC3=O)O[C@@H]2COC(=O)c3cc(O)c(O)c(O)c3-c3c(cc(O)c(O)c3O)C(=O)O[C@@H]12)c1cc(O)c(O)c(O)c1` is reported as 1.5 µM (Protein disulfide-isomerase A6 (PDIA6, Homo sapiens, UniProt Q15084); enzyme activity, inhibitor, fluorescence).
